From ChEMBL document CHEMBL1150653, “Novel terpenoids from the formosan soft coral Cespitularia hypotentaculata” (2002)
Values after ≈ are worked out from the molar mass of the structure shown.

Assays:
Format in all cases: functional
[1] = tested on: A549; experiment: Cytotoxicity against human A549 cells after 6 days by MTT assay; settings: A549, 144 h, read-out: ED50 (the source's name)
Procedure, shortened: (§1)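 Human cell lines: A549 (lung adenocarcinoma) and HT-29 (colon adenocarcinoma), obtained from a culture collection. The assay follows a previously published procedure.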

[2] = tested on: HT-29; experiment: Cytotoxicity against human HT-29 cells after 6 days by MTT assay; settings: HT-29, 144 h, read-out: ED50 (the source's name); procedure, shortened: as §1
[3] = tested on: P388; experiment: Cytotoxicity against mouse P388 cells after 3 days by MTT assay; settings: P388, 72 h, read-out: ED50 (the source's name)
Procedure, shortened: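 Mouse P-388 lymphocytic leukemia cells, obtained from an academic laboratory. The assay follows a previously published procedure.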

## C=C1CC[C@@H]2CCc3coc(c3C2(C)C)C/C(C)=C/C(O)C1 (some centres undefined) [CESPITULARIN A]
[1]
  EC50: 8.42 µg/mL (≈ 28 µM)
[2]
  EC50: 9.76 µg/mL (≈ 32.5 µM)
[3]
  EC50: 3.66 µg/mL (≈ 12.2 µM)

## C=C1CC/C=C(\C)Cc2occ3c2C(C)(C)[C@H](CC1)CC3 [CESPITULARIN B]
[1]
  EC50: 7.96 µg/mL (≈ 28 µM)
[2]
  EC50: 9.25 µg/mL (≈ 32.5 µM)
[3]
  EC50: 3.23 µg/mL (≈ 11.4 µM)

## C=C1CC/C=C(\C)C[C@@H](O)C2=C(C)CC[C@@H](CC1)C2(C)C [CESPITULARIN C]
[1]
  EC50: 0.12 µg/mL (≈ 0.416 µM)
[2]
  EC50: 8.86 µg/mL (≈ 30.7 µM)
[3]
  EC50: 0.01 µg/mL (≈ 0.0347 µM)

## C=C1CC[C@@H]2CCC3=C(C2(C)C)[C@@](O)(C/C(C)=C/[C@@H](O)C1)OC3=O [CESPITULARIN D]
[1]
  EC50: > 50 µg/mL
[2]
  EC50: > 50 µg/mL
[3]
  EC50: 3.86 µg/mL (≈ 11.6 µM)

## C=C1CC[C@@H]2CCC3=C(C(=O)[C@@H](/C(C)=C/C(O)C1)[C@H]3O)C2(C)C (some centres undefined) [CESPITULARIN F]
[1]
  EC50: 16.1 µg/mL (≈ 50.9 µM)
[2]
  EC50: > 50 µg/mL
[3]
  EC50: > 50 µg/mL

## C=C1CC/C=C(\C)[C@@H]2C(=O)C3=C(CC[C@@H](CC1)C3(C)C)[C@@H]2O [CESPITULARIN G]
[1]
  EC50: > 50 µg/mL
[2]
  EC50: > 50 µg/mL
[3]
  EC50: > 50 µg/mL

## C/C1=C\C[C@@H]2CCC3=C(C(=O)[C@@H]([C@@H](C)CC(=O)C1)[C@H]3O)C2(C)C [CESPITULARIN H]
[1]
  EC50: 9.32 µg/mL (≈ 29.5 µM)
[2]
  EC50: 23.7 µg/mL (≈ 74.9 µM)
[3]
  EC50: > 50 µg/mL

## C=C1CC[C@@H]2CCC=C(C(=O)C/C(C)=C/C(O)C1)C2(C)C (some centres undefined) [CESPUTULARIN E]
[1]
  EC50: 0.034 µg/mL (≈ 0.118 µM)
[2]
  EC50: 17.1 µg/mL (≈ 59.3 µM)
[3]
  EC50: 4.66 µg/mL (≈ 16.2 µM)
